Bioassay records: PubChem, several laboratories
Lipid droplet: hepatic lipid droplet formation modulation | hit rate 0.4% among 240,000 | AID 1656 | inhibition, % at 6.5 µM | AML12 mouse hepatocytes, oleate lipid droplets, BODIPY imaging;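 active means lipid droplet intensity inhibited by at least 50%, with more than 500 cells counted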
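Test system: AML12 mouse liver cells; schedule: overnight exposure; technique: high-content imaging of BODIPY-stained droplets and DAPI nuclei; read-out: % inhibition of corrected integrated BODIPY droplet signal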
HCV NS3 hel inh: blocks Hepatitis C virus NS3 helicase unwinding | NS3 helicase DNA unwinding, Cy5 molecular beacon fluorescence | inhibition, % at 10.9 µM | hit rate 0.56% among 290,000;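 active means inhibition above the mean of all tested compounds plus 3 SD, set per campaign, cut at about 35% in these data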;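 further: 0% = DMSO wells and 100% = thioflavine S control wells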
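System: NS3 helicase fragment of HCV / Schedule: 1 h at 25 °C / Control set: DMSO alone as 0% and 110 µM thioflavine S as 100% / Reagent: Cy5/quencher beacon DNA duplex and ATP to start / Technique: Cy5 fluorescence / Replication: singlicate / Evaluation: % inhibition of end-to-start signal ratio versus controls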
HSP90 refold inh: inhibitors of HSP90 luciferase refolding in rabbit reticulocyte lysate | inhibition, % at 5.6 µM | luciferase refolding luminescence, 3 h | hit rate 0.91% among 290,000;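 active means inhibition above the screen-wide mean plus 3 SD, computed separately per campaign, cut at about 16% in these data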;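 further: 0% = DMSO wells and 100% = 60 µM geldanamycin wells; inhibitors lower the luminescence because luciferase stays unfolded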
HSF1 inhib: HSF1 inhibition; activity change, negative = inhibition, % at 7.5 µM (by protocol); AID 2098; hit rate 0.77% among 300,000; NIH3T3-HGL HSE-luciferase, MG132-induced, luminescence 8 h; stronger effect = lower value;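 active means more than half of replicate wells show activity change below -50%, luminescence cut by over half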;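 further: luciferase reports HSF-1 transcriptional activity via heat shock element; 0% = median of DMSO wells and -100% = zero luminescence signal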
HSF-1 act: increases HSF-1 driven luciferase reporter signal; NIH3T3-HGL HSF-1 luciferase reporter, MG132, 8 h; 100% = twice DMSO control signal; activation, % at 9 µM; hit rate 1.7% among 300,000; AID 504408;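 active means mean replicate activation of at least 50% with a set share of replicates each reaching 50%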;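 further: 0% = median of the neutral control wells and 100% = twice that signal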
NS3 hel confirm: HCV NS3 helicase inhibition, confirmation assay. shares compounds with HCV NS3 hel inh. NS3 helicase DNA unwinding, Cy5 molecular beacon fluorescence. inhibition, % at 10.9 µM. hit rate 31% among 1,600. AID 1943;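 active means inhibition above the mean of all tested compounds plus 3 SD, cutoff set per campaign, cut at about 36% in these data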
FID counter trip: counter-screen for HCV NS3 helicase inhibitors: DNA intercalator displacement; shares compounds with HCV NS3 hel inh; DNA fluorescent intercalator displacement, fluorescence; inhibition, % at 7.9 µM; hit rate 4% among 1,600; in the data active means inhibition above about 37%;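 further: 0% = vehicle and 100% = reference compound; higher means more displacement of ethidium bromide from the DNA hairpin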
FID counter DR: displaces fluorescent intercalator from DNA, HCV helicase counter-screen. shares compounds with HCV NS3 hel inh. fluorescent intercalator displacement from DNA, fluorescence. IC50, µM. 120 tested, under 10 active; call rule not given here
Active calls of the source: *; ? = inconclusive; / = not tested or not shown. Rows were chosen to be rich in hits. Some 3.8% of all compounds tested hit in one or more screens of this group.

SMILES | Lipid droplet | HCV NS3 hel inh | HSP90 refold inh | HSF1 inhib | HSF-1 act | NS3 hel confirm | FID counter trip | others
COc1ccc(NC(=O)CC2C(=O)N(c3ccc(OC)cc3)C(=O)N2C(C)C)cc1 (centres undefined) | 0.3 | 45.6* | 6.5 | -4.3 | -6.1 | -10.4 | -4.8
C=CCNC(=O)CSc1nnc(-c2ccc(S(=O)(=O)N3CCCC3)cc2)n1C | / | 47.4* | 2.6 | 1.7 | -2.3 | -13.9 | 4.7
COCCNC(=O)c1cc2c(=O)[nH]c3ccccc3c2s1 | -0.7 | 69.6* | 2.3 | 5.3 | 14.6 | -7.5 | 3.9
Cc1sc(NC(=O)c2ccco2)c(CN2CCN(Cc3ccccc3)CC2)c1C | -19.3 | -12.4 | -2.7 | 27.1 | 43.9 | / | /
COc1ccc(C(=O)N2CCN(CCNC(=O)C(=O)Nc3ccc(Br)cc3)CC2)cc1 | 2.9 | -9.8 | 1.7 | 1.0 | -0.4 | / | /
CC(C)C(C)(C#N)NC(=O)CSc1nc2scc(-c3ccco3)c2c(=O)n1-c1ccccc1 (centres undefined) | / | 36.4* | 1.3 | 15.2 | 36.0 | 105.2* | 4.4 | FID counter DR=>79.4
O=C(O)c1cc(N/N=C/c2ccc(N3CCOCC3)s2)ccc1Cl | -2.4 | 46.7* | 2.2 | / | / | 79.7* | 26.9
Cc1nc2cc(NC(=O)NCc3ccc4c(c3)OCO4)ccc2o1 | -13.4 | 10.6 | -0.8 | -6.0 | 5.6 | / | /
CC(C)C(=O)Nc1cccc(-c2nc3ccccc3o2)c1 | -2.4 | -1.2 | -1.3 | -10.5 | -20.8 | / | /
O=C(Cn1c(=O)n(Cc2ccco2)c(=O)c2c3c(sc21)CCCC3)Nc1ccccc1 | 0.2 | 47.2* | 11.6 | 3.1 | -7.3 | 5.3 | 7.3
CCN(CCCNC(=O)CN1C(=O)COc2ccc(S(=O)(=O)N3CCC(C)CC3)cc21)Cc1ccccc1 | -11.0 | -26.2 | 0.6 | 3.8 | 0.0 | / | /
Cc1cc(C)n2nc(C(=O)Nc3ccc(S(=O)(=O)N(C)C)cc3)nc2n1 | 27.2 | 2.7 | 1.2 | 1.8 | 18.0 | / | /
CSc1nnc(-c2ccco2)c(-c2ccco2)n1 | 1.7 | 37.5* | 0.7 | 6.7 | 20.1 | 25.0 | 14.3
CCCCn1c(/C=C/c2ccco2)nc2ccccc21 | -8.2 | 44.4* | 2.8 | 6.4 | 6.9 | -13.6 | -8.8
Cc1cccc(N2CCN(Cc3ccoc3)CC2)c1C | -0.9 | -2.1 | 0.8 | -0.5 | -7.2 | / | /
CNc1ccc(Br)cc(C(=O)/C=C/c2ccc(Cl)cc2Cl)c1=O | 2.6 | 38.5* | -2.5 | 36.4 | ? | 74.3* | 13.8 | FID counter DR=>79.4
O=C(O)c1ccc(-c2ccco2)n1Cc1ccccc1 | 3.0 | 45.3* | 0.4 | 6.2 | 8.7 | -30.2 | -5.2
CCC(CC)c1nnc(NC(=O)c2ccc3c(c2)OCO3)s1 | -5.1 | -4.9 | -3.8 | 16.3 | 33.7 | / | /
CC(NC(=O)C1CCN(S(=O)(=O)c2ccc3c(c2)NC(=O)CO3)CC1)c1ccccc1 (centres undefined) | 3.3 | 9.1 | 0.2 | 1.8 | 17.4 | / | /
COc1cccc(NC2=C(NCCO)C(=O)c3ccccc3C2=O)c1 | 5.0 | -1.4 | 1.6 | 8.1 | 36.8 | / | /
CC(=O)Oc1cc2cccc(OC(C)=O)c(=O)c2c(OC(C)=O)c1OC(C)=O | -3.8 | 53.2* | 0.1 | -5.8 | -5.3 | -7.2 | 7.7
CCC1=NN2C(=N)/C(=C\c3ccc(OCCOc4ccc(NC(C)=O)cc4)cc3)C(=O)N=C2S1 | -19.7 | 7.0 | 3.5 | -3.2 | -5.2 | / | /
COc1cc(NC(=O)CSc2ccc(-c3ccco3)nn2)cc(OC)c1 | -2.5 | 36.0* | 3.0 | -3.4 | -14.8 | -11.9 | -0.3
Cc1ccc(C2C(C(=O)c3cc4ccccc4o3)=C(O)C(=O)N2c2cc(C)on2)cc1 (centres undefined) | 4.2 | 64.7* | -4.5 | 20.5 | 13.7 | 122.8* | -23.7 | FID counter DR=>79.4
O=[N+]([O-])c1cc([N+](=O)[O-])c2cc3ccccc3nc2c1 | -16.7 | 36.2* | 10.6 | 94.4 | 139.2* | -5.1 | 31.1
CC1CCCCN1C(=O)c1cc(-c2ccc3c(c2)OCO3)on1 (centres undefined) | 8.2 | 0.2 | 7.0 | 5.9 | -1.4 | / | /
COc1c(Cl)cnn(-c2ccccc2)c1=O | 20.1 | -1.3 | -2.5 | -8.0 | 11.0 | / | /
